# Experimental data from PMC10073267 (Journal of peptide science : an official publication of the …, 2023).
# Assay: Octanol–water partitioning in the presence of sodium dodecanoate
# Format: physicochemical
# Conditions: mean ± SD; octanol–water partitioning with sodium dodecanoate (2.5 equiv); D2O
# Summary of the method: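 Test compound dissolved in D2O as 0.02 M stock, mixed with equal volume of octanol, with or without sodium dodecanoate (2.5 equiv), triplicate tubes each. Vortexed 30 s, centrifuged 15 min, ambient ~22 °C. Aqueous-layer NMR integrations pre- and post-wash compared. Partitioning taken as difference between octanol-only and octanol + lipid washes, averaged over three replicates.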
row,Structure (SMILES),Percent in Aqueous Layer [%]
1,"CC(=O)N[C@@H](CCCN=C(N)N)C(N)=O [1·H^+, Ac-Arg-NH2]",30.4 ± 1.5
2,"CNC(=O)[C@H](CCCNC(=N)N)NC(C)=O [2·H^+, Ac-Arg-NHMe]",19.8 ± 0.1
3,"CC(=O)N[C@@H](CCCNC(=N)N)C(=O)N(C)C [3·H^+, Ac-Arg-NMe2]",18.3 ± 0.7
4,"CC(=O)N(C)C(CCCN=C(N)N)C(=O)N(C)C (stereo not shown) [4·H^+, Ac-(N-Me)Arg-NMe2]",12.7 ± 1.6
